The text below walks through data of ChEMBL document CHEMBL1140852, “Synthesis, biological evaluation and quantitative structure-activities relationship of flavonoids as vasorelaxant agents” (Bioorg Med Chem, 2009).

Assay [1] relates to Aorta. Briefly: Vasorelaxant activity in Sprague-Dawley rat aorta assessed as inhibition of phenylephrine-induced contraction after 15 to 20 mins. Type of assay: functional, tissue-based. Put shortly:
(§1)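 Aortic rings from male Sprague-Dawley rats (4–6 months, ~250 g), equilibrated at least 1 h, then precontracted isometrically with PE (1 µM). Once contraction stabilized (~20 min), compounds were added cumulatively at 15–20 min intervals, up to 300 µM. Vehicle-treated control tissues were run in parallel. Relaxation is expressed as % of PE contraction (Emax), n = 4. EC50 was taken as 50% of maximum relaxation, from nonlinear regression of concentration-response curves.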

Assay [2] concerns Aorta. Briefly: Vasorelaxant activity in Sprague-Dawley rat aorta assessed as inhibition of phenylephrine-induced contraction after 15 to 20 mins relative to phenylephrine. Type of assay: functional. In outline:
as §1

Turning to `O=C1CC(c2cccc(Br)c2)Oc2cc(O)cc(O)c21` (racemic), the values for the EC50 with Aorta [1] and with Aorta [1] (read-out: pEC50 (converted)) were 42.4 µM and 43.7 µM, respectively. Further, in the assay on Aorta [2], the maximal response (Emax) (as a rule, the greatest response seen or fitted, relative to the assay's reference) is 93.5%.

`C=CCc1c(O)ccc(C(=O)/C=C/c2ccc(O)cc2)c1O`: the EC50 with Aorta [1] and in the assay on Aorta [1] (read-out: pEC50 (converted)) was 89.1 µM throughout. Also, in the assay on Aorta [2], the maximal effect (Emax) stood at 73.4%.

In the case of `C=CCc1c(O)cc(O)c2c1OC(c1cccc(Cl)c1)CC2=O` (racemic), the maximum response (Emax) in the assay with Aorta [2] worked out at 76.7%.

Regarding `C=CCc1cc(O)cc(C(=O)/C=C/c2ccc(O)cc2)c1O`, the maximal effect (Emax) in the assay on Aorta [2] came to 59.8%.

For the compound `C=CCc1c(O)cc(O)c(C(=O)/C=C/c2ccc(O)cc2)c1O`, the EC50 in the assay on Aorta [1] and in the assay with Aorta [1] (read-out: pEC50 (converted)) was 24 µM throughout. Also, in the assay with Aorta [2], the Emax was 108%.

`C=CCc1c(O)ccc2c1OC(c1ccc(O)cc1)CC2=O` (racemic): the EC50 with Aorta [1] and in the assay on Aorta [1] (read-out: pEC50 (converted)) was 26.9 µM each time. Also, the maximal effect (Emax) in the assay with Aorta [2] came to 87.2%.

Regarding `C=CCc1cc(O)cc2c(=O)cc(-c3ccc(O)cc3)oc12`, the EC50 in the assay with Aorta [1] and in the assay with Aorta [1] (read-out: pEC50 (converted)) was 51.3 µM in each case. Moreover, the Emax in the assay with Aorta [2] is 67.3%.

In the case of `C=CCc1c(O)cc(O)c2c1OC(c1ccc(OC)cc1)CC2=O` (racemic), the maximum response (Emax) in the assay with Aorta [2] was 81%.

Turning to `O=c1c(O)c(-c2ccc(O)c(O)c2)oc2cc(O)cc(O)c12` [QUERCETIN], the EC50 with Aorta [1] (read-out: pEC50 (converted)) was 245 µM. In addition, in the assay with Aorta [2], the Emax was 91.3%.

As for `C=CCc1c(O)ccc2c1OC(c1ccc(Cl)cc1)CC2=O` (racemic), the EC50 is 142 µM in the assay with Aorta [1] and 145 µM with Aorta [1] (read-out: pEC50 (converted)). Further, the Emax in the assay with Aorta [2] turned out to be 70.8%.

Take `C=CCc1c(O)cc(O)c2c1OC(c1ccc(O)cc1)CC2=O` (racemic): the EC50 in the assay on Aorta [1] was 32.1 µM; in the assay on Aorta [1] (read-out: pEC50 (converted)) it was 32.4 µM. The maximal effect (Emax) in the assay with Aorta [2] was found to be 98.6%.

With `C=CCc1c(O)cc(O)c2c1OC(c1cccc(O)c1)CC2=O` (racemic), the results for the EC50 in the assay with Aorta [1] and with Aorta [1] (read-out: pEC50 (converted)) were 37 µM and 36.3 µM, respectively. Also, in the assay on Aorta [2], the Emax was determined as 97.8%.

`C=CCc1c(O)cc(O)c2c1OC(c1cccc(Br)c1)CC2=O` (racemic): the Emax in the assay on Aorta [2] amounted to 78.8%.

Take `C=CCc1cc(O)cc2c1OC(c1ccc(O)cc1)CC2=O` (racemic): the results for the EC50 in the assay with Aorta [1] and with Aorta [1] (read-out: pEC50 (converted)) were 34.5 µM and 33.9 µM, respectively. The Emax in the assay on Aorta [2] came out at 95.3%.

In the case of `C=CCc1c(O)cc(O)c2c1OC(c1ccc(Cl)cc1)CC2=O` (racemic), in the assay with Aorta [2], the Emax amounted to 77.6%.

Turning to `C=CCc1c(O)ccc2c1OC(c1ccc(O)c(OC)c1)CC2=O` (racemic), the Emax in the assay with Aorta [2] amounted to 85%.

Turning to `C=CCc1cc(O)cc2c1OC(c1ccc(Cl)cc1)CC2=O` (racemic), the EC50 is 4.6 µM in the assay on Aorta [1] and 4.68 µM in the assay with Aorta [1] (read-out: pEC50 (converted)). In addition, in the assay with Aorta [2], the Emax worked out at 95.1%.

Regarding `O=C1CC(c2cccc(Br)c2)Oc2ccc(O)cc21` (racemic), the EC50 in the assay with Aorta [1] was 38.5 µM; with Aorta [1] (read-out: pEC50 (converted)), 38 µM. Moreover, the Emax in the assay with Aorta [2] is 91.8%.

Turning to `O=C1/C(=C/c2ccc3c(c2)OCO3)Oc2cc(O)cc(O)c21`, the EC50 was 220 µM with Aorta [1] and 224 µM in the assay with Aorta [1] (read-out: pEC50 (converted)). Besides, the maximum response (Emax) in the assay with Aorta [2] was 58.4%.

Turning to `C=CCc1cc(O)cc2c1OC(c1cccc(O)c1)CC2=O` (racemic), the EC50 with Aorta [1] and with Aorta [1] (read-out: pEC50 (converted)) was 10.2 µM each time. Moreover, the maximal effect (Emax) with Aorta [2] was 90.2%.

As to `O=C1/C(=C/c2cccc(Br)c2)Oc2cc(O)cc(O)c21`, in the assay with Aorta [2], the maximal response (Emax) is 59.2%.

As for `C=CCc1c(O)ccc2c1OC(c1ccc3c(c1)OCO3)CC2=O` (racemic), the EC50 in the assay with Aorta [1] was 9.4 µM; with Aorta [1] (read-out: pEC50 (converted)), 9.33 µM. Moreover, the maximal response (Emax) with Aorta [2] was found to be 96.6%.

Turning to `O=C(/C=C/c1ccc2c(c1)OCO2)c1c(O)cc(O)cc1O`, the results for the EC50 in the assay with Aorta [1] and with Aorta [1] (read-out: pEC50 (converted)) were 22.5 µM and 22.4 µM, respectively. Moreover, the Emax in the assay on Aorta [2] came to 104%.

Turning to `O=c1cc(-c2ccc3c(c2)OCO3)oc2cc(O)ccc12`, the EC50 in the assay on Aorta [1] is 81.7 µM; in the assay on Aorta [1] (read-out: pEC50 (converted)), 81.3 µM. The maximal effect (Emax) with Aorta [2] was found to be 82.1%.

Take `C=CCc1c(O)ccc(C(=O)/C=C/c2ccc3c(c2)OCO3)c1O`: the maximal response (Emax) in the assay on Aorta [2] came to 71.8%.

`O=C(/C=C/c1cccc(Br)c1)c1c(O)cc(O)cc1O`: in the assay with Aorta [1] (read-out: pEC50 (converted)), the EC50 was 21.4 µM. In addition, in the assay with Aorta [2], the Emax turned out to be 99.8%.

On to `O=C1CC(c2ccc3c(c2)OCO3)Oc2cc(O)cc(O)c21` (racemic), for which the EC50 in the assay on Aorta [1] was 20.1 µM; in the assay with Aorta [1] (read-out: pEC50 (converted)), 20 µM. Also, the Emax in the assay on Aorta [2] came out at 97.2%.

Regarding `O=c1cc(-c2cccc(Br)c2)oc2cc(O)cc(O)c12`, the EC50 is 36.8 µM with Aorta [1] and 36.3 µM in the assay with Aorta [1] (read-out: pEC50 (converted)). Moreover, the maximal effect (Emax) in the assay on Aorta [2] worked out at 84.3%.
